Drawing on ChEMBL document CHEMBL5126632, “Balancing Affinity, Selectivity, and Cytotoxicity of Hydrazone-Based G-Quadruplex Ligands for Activation of Interferon β Genes in Cancer Cells” (J Med Chem, 2022), this text covers ΔTm for eight compounds.

In assay [1] the test system is Quadruplex DNA. In words: Stabilization of c-kit1 G4 quadruplex d(DNA AGGGAGGGCGCTGGGAGGAGGG) DNA (unknown origin) assessed as thermal stability by measuring difference in melting temperature t1/2 by circular dichroism spectroscopy (reference value: 54 +/- 0.5 degC). Format: nucleic-acid assay.
Assay [2] concerns Quadruplex DNA. In words: Stabilization of human Tel26 G4 quadruplex DNA assessed as thermal stability by measuring difference in melting temperature t1/2 by circular dichroism spectroscopy. Format: nucleic-acid assay. In general terms: CD spectra are sensitive to the conformation of chiral molecules.
The subject of assay [3] is Quadruplex DNA. In words: Stabilization of c-kit2 G4 quadruplex d(CGGGCGGGCGCTAGGGAGGGT) DNA (unknown origin) assessed as thermal stability by measuring difference in melting temperature t1/2 by circular dichroism spectroscopy (reference value: 61.5 +/- 0.5 degC). Format: nucleic-acid assay.
Assay [4] is described as follows: Stabilization of d(CGC GAA TTC GCG TIT CGC GAA TTC GCG) DNA hairpin (unknown origin) assessed as thermal stability by measuring difference in melting temperature t1/2 by circular dichroism spectroscopy (reference value: 75.4 +/- 0.2 degC). Summed up:
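CD melting of 15 μM annealed hairpin duplex in 5 mM K phosphate pH 7.0 with 20 mM KCl, with or without ligand at 2 molar equiv added to the folded DNA. The signal was followed at 252 nm from 20 to 100 °C at 1 °C/min, with T1/2 taken from a curve fit. ΔT1/2 is relative to DNA alone; duplicate runs, averaged.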

Assay [5] deals with Quadruplex DNA. Description: Stabilization of c-myc G4 quadruplex d(TTAGGGTTAGGGTTAGGGTTAGGGTT) DNA (unknown origin) assessed as thermal stability by measuring difference in melting temperature t1/2 by circular dichroism spectroscopy (reference value: 72 +/- 0.5 degC). Format: nucleic-acid assay.

In general, ΔTm refers to the shift of the melting midpoint relative to a reference.

Take `Cc1ccc(-c2nc3n(ccc4nc(-c5ccccc5)c(/C=N/NC(=N)N)n43)c2/C=N/NC(=N)N)cc1`: the ΔTm is 25.2 °C in assay [1]; 6.3 °C in assay [2]; > 30 °C in assay [3]; 3.2 °C in assay [4]; 16.9 °C in assay [5].
The corresponding values for `Cc1ccc(-c2nc3n(ccc4nc(-c5ccc(C)cc5)c(/C=N/NC(=N)N)n43)c2C=O)cc1` are 6.1 °C, 2.1 °C, 16.2 °C, 2.3 °C and 4.6 °C.
The corresponding values for `Clc1ccc(-c2nc3n(ccc4nc(-c5ccc(Cl)cc5)c(/C=N/NC5=NCCN5)n43)c2/C=N/NC2=NCCN2)cc1` are 9.6 °C, 3.3 °C, 13.7 °C, 3.5 °C and 5.5 °C.
The corresponding values for `Cc1ccc(-c2nc3n(ccc4nc(-c5ccccc5)c(/C=N/NC(=N)N)n43)c2C=O)cc1` are 6.6 °C, 3.8 °C, 20.8 °C, 1.2 °C and 3.1 °C.
`C(=N\NC1=NCCN1)/c1c(-c2ccsc2)nc2n1ccc1nc(-c3ccsc3)c(/C=N/NC3=NCCN3)n12`: the ΔTm in assay [1] was determined as 10.3 °C; in assay [2] it was 3.8 °C; in assay [3], 14.9 °C; in assay [4] it was 2 °C; in assay [5], 4.7 °C.
Taken in the same sequence, the figures for `N=C(N)N/N=C/c1c(-c2ccccc2)nc2n1ccc1nc(-c3ccc(Cl)cc3)c(/C=N/NC(=N)N)n12` were 21.4 °C, 5 °C, > 30 °C, 2.3 °C and 17.6 °C.
As to `Cc1ccc(-c2nc3n(ccc4nc(-c5ccc(C)cc5)c(/C=N/NC5=NCCN5)n43)c2/C=N/NC2=NCCN2)cc1`, the ΔTm is 17.1 °C in assay [1]; 4.5 °C in assay [2]; 26.5 °C in assay [3]; 2.4 °C in assay [4]; 8.5 °C in assay [5].
Taken in the same sequence, the figures for `Cc1ccc(-c2nc3n(ccc4nc(-c5ccc(C)cc5)c(/C=N/NC5=NCCN5)n43)c2C=O)cc1` were 3.8 °C, 1.3 °C, 6.8 °C, 0 °C and 1.5 °C.
